# Results taken from ChEMBL document CHEMBL1811853, “Design and evaluation of 3-aminopyrazolopyridinone kinase inhibitors inspired by the natural product indirubin” (Bioorg Med Chem, 2011).
# Assays:
# [1] = biological target: T1, Aurora kinase A (Homo sapiens) (UniProt O14965); experiment: Inhibition of AurA at 30 uM by microfluidic mobility shift assay
# T1 sequence (whole entry): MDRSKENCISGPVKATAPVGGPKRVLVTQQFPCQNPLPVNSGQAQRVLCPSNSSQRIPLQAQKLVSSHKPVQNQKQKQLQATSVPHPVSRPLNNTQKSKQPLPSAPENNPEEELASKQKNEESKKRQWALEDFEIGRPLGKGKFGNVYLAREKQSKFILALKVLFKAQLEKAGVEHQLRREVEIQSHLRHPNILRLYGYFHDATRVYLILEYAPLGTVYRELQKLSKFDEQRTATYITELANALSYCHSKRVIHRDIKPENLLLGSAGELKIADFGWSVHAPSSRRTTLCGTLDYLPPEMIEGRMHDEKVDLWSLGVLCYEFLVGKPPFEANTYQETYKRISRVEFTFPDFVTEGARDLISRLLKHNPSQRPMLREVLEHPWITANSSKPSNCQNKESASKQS
# Outline: (§1)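 Single-concentration screen, singlicate, 30 uM final (diluted from 1 mM DMSO solutions), fluorescently tagged peptide substrate appropriate to each kinase, ATP at apparent Km for each protein. Phosphorylated and unphosphorylated peptides separated electrophoretically; conversion is the phosphorylated peak area over the sum of both peaks. No-inhibitor and no-ATP controls; H89 reference on each plate.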
# [2] = biological target: T2, Protein kinase C zeta type (Homo sapiens) (UniProt Q05513); experiment: Inhibition of PKCz at 30 uM by microfluidic mobility shift assay; outline: as §1
# T2 sequence (whole entry): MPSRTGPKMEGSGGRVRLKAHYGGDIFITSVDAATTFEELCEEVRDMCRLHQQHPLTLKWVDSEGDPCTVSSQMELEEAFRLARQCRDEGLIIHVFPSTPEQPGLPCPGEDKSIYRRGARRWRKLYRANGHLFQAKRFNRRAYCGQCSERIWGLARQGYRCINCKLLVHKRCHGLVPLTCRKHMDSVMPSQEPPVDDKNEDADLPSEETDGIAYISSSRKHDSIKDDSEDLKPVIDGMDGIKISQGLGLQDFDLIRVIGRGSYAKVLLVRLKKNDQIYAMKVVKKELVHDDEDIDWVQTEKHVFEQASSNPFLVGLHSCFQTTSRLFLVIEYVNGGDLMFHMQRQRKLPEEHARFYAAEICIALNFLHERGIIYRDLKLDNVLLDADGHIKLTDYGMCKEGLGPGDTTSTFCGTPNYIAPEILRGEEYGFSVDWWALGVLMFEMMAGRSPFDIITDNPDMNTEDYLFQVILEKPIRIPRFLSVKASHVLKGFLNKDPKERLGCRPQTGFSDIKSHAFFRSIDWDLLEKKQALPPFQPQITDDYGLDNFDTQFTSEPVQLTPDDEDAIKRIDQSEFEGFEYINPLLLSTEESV
# [3] = biological target: Ribosomal protein S6 kinase alpha-1 (Homo sapiens) (UniProt Q15418); experiment: Inhibition of RSK1 at 30 uM by microfluidic mobility shift assay; outline: as §1
# [4] = biological target: T3, Serine/threonine-protein kinase D2 (Homo sapiens) (UniProt Q9BZL6); experiment: Inhibition of PKD2 at 30 uM by microfluidic mobility shift assay; outline: as §1
# T3 sequence (whole entry): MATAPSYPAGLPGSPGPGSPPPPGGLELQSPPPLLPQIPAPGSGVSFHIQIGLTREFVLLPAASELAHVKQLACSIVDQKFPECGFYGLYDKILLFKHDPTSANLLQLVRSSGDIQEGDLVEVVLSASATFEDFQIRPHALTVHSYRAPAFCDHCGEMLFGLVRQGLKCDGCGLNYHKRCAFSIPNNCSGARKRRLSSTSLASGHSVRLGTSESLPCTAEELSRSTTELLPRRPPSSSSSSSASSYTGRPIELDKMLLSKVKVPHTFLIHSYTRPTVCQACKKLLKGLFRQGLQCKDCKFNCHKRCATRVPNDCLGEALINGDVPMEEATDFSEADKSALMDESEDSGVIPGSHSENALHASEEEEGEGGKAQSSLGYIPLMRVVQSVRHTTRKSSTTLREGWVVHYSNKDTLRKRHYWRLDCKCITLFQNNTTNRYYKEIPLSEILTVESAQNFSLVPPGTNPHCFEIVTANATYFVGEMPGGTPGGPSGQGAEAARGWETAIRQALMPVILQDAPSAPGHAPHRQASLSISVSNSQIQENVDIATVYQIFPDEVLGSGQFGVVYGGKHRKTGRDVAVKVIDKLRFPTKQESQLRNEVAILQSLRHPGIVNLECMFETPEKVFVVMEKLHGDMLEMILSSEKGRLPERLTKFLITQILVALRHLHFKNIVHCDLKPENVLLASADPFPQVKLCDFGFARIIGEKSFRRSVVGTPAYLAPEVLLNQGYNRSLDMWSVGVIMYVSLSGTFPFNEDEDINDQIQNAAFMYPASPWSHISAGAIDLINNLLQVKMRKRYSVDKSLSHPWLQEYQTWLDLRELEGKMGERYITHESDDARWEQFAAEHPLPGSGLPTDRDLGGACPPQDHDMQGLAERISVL
# [5] = biological target: T4, Serine/threonine-protein kinase Chk1 (Homo sapiens) (UniProt O14757); experiment: Inhibition of CHK1 at 30 uM by microfluidic mobility shift assay; outline: as §1
# T4 sequence (whole entry): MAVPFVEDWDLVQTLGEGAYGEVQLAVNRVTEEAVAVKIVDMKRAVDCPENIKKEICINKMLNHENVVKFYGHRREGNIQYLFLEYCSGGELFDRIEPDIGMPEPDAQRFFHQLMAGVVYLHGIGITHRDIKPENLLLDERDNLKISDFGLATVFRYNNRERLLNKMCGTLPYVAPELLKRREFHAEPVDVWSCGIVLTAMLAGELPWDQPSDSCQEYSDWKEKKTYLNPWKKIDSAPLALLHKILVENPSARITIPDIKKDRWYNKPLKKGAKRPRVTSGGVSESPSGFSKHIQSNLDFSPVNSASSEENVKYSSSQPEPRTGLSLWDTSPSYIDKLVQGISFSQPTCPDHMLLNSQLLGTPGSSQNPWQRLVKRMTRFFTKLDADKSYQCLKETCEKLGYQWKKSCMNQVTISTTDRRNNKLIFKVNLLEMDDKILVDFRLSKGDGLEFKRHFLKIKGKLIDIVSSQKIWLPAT
# [6] = biological target: Tyrosine-protein kinase ABL1 (Homo sapiens, UniProt P00519); experiment: Inhibition of ABL at 30 uM by microfluidic mobility shift assay; outline: as §1
# Sequence of Tyrosine-protein kinase ABL1 (P00519 whole entry): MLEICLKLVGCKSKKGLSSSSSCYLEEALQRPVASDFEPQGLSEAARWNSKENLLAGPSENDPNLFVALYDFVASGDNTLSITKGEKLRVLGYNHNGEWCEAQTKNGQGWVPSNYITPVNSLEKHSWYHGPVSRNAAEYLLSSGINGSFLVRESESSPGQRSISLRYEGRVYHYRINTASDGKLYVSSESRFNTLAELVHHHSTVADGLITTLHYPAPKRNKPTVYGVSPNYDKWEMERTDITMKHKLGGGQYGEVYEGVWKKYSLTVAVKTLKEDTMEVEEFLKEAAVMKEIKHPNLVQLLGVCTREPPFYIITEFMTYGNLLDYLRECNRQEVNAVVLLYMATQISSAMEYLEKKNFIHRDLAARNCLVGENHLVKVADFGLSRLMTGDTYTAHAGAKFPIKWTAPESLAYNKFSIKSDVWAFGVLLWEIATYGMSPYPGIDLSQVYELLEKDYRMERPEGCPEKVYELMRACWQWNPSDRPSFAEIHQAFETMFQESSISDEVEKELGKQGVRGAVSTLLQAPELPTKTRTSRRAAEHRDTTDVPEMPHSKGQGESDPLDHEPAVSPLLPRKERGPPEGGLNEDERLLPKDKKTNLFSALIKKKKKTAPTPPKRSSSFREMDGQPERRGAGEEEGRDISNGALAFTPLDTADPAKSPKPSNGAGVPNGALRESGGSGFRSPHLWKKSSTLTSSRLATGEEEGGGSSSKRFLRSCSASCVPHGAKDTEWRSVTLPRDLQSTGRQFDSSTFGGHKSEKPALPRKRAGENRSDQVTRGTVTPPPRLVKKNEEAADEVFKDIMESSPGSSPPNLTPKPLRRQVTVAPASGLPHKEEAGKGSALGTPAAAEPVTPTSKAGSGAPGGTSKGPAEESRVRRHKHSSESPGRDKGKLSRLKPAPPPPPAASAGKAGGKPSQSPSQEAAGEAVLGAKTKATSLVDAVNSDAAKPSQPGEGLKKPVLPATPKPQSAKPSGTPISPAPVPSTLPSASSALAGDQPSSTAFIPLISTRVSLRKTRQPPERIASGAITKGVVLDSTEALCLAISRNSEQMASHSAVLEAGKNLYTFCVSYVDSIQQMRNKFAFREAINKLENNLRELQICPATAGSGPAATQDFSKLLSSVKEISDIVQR
# [7] = biological target: Proto-oncogene tyrosine-protein kinase Src (Homo sapiens, UniProt P12931); experiment: Inhibition of SRC at 30 uM by microfluidic mobility shift assay; outline: as §1
# Sequence of Proto-oncogene tyrosine-protein kinase Src (P12931 2-536 limits assumed): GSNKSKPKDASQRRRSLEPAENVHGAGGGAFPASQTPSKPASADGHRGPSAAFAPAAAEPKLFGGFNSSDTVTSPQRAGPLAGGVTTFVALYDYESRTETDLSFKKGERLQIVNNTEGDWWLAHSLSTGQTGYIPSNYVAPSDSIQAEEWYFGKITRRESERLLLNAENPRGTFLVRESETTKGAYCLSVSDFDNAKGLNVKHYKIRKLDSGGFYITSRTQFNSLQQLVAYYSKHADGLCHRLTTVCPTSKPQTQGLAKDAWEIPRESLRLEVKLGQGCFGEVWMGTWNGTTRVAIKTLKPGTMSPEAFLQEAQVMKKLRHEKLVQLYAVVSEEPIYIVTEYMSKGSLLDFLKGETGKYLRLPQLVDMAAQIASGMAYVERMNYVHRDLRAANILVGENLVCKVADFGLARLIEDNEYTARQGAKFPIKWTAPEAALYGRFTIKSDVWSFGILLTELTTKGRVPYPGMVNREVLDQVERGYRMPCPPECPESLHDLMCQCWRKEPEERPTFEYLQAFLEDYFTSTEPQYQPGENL
# [8] = biological target: Insulin receptor (Homo sapiens) (UniProt P06213); experiment: Inhibition of INSR at 30 uM by microfluidic mobility shift assay; outline: as §1
# Sequence of Insulin receptor (Homo sapiens) (P06213 28-758 limits assumed): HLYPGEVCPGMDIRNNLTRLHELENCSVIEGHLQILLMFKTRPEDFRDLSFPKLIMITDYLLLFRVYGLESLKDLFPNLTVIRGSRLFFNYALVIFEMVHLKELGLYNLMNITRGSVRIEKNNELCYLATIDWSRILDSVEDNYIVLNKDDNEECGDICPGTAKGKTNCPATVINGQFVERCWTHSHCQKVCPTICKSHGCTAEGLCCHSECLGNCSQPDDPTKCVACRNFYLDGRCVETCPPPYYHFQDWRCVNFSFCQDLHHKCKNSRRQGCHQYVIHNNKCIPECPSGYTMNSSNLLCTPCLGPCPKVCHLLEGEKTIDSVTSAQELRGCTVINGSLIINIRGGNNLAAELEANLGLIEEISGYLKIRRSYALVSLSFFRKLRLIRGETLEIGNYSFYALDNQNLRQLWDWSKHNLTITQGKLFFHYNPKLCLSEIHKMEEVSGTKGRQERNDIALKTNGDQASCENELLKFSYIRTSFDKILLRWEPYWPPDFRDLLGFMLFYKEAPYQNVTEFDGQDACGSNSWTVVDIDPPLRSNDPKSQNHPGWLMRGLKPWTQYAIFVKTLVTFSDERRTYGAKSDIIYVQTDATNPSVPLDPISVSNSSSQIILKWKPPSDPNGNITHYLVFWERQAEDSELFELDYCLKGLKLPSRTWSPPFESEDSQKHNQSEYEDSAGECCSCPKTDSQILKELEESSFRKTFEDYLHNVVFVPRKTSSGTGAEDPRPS
# Sequence of Insulin receptor (Homo sapiens) (P06213 763-1382 limits assumed): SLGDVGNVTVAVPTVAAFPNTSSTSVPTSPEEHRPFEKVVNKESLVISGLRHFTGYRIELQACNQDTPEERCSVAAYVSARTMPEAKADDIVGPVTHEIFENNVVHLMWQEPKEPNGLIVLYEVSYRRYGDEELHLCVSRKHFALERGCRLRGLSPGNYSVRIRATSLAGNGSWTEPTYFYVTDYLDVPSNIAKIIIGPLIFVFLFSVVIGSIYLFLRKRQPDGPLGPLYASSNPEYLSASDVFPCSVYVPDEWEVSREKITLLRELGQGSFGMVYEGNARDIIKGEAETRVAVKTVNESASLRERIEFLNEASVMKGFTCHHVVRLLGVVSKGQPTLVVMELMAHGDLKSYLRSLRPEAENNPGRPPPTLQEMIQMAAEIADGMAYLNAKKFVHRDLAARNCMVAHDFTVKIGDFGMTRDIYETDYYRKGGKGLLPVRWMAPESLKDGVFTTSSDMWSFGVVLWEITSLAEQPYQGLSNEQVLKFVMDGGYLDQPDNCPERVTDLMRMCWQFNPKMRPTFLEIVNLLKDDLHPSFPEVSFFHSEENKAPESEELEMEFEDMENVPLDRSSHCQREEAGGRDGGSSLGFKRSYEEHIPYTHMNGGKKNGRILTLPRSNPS
# [9] = biological target: Mitogen-activated protein kinase 14 (Homo sapiens, UniProt Q16539); experiment: Inhibition of p38alpha at 30 uM by microfluidic mobility shift assay; outline: as §1
# Sequence of Mitogen-activated protein kinase 14 (Q16539 whole entry): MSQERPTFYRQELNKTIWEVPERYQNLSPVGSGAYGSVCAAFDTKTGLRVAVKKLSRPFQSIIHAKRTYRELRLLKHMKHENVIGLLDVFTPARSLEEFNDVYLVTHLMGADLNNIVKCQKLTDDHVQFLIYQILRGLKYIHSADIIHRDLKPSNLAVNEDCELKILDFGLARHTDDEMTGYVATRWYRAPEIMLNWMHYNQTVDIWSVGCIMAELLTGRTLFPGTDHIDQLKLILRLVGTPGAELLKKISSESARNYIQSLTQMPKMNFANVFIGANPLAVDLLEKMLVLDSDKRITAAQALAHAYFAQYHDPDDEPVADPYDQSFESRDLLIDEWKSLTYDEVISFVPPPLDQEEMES
# [10] = biological target: RAC-alpha serine/threonine-protein kinase (Homo sapiens) (UniProt P31749); experiment: Inhibition of AKT1 at 30 uM by microfluidic mobility shift assay; outline: as §1
# Sequence of RAC-alpha serine/threonine-protein kinase (Homo sapiens) (P31749 whole entry): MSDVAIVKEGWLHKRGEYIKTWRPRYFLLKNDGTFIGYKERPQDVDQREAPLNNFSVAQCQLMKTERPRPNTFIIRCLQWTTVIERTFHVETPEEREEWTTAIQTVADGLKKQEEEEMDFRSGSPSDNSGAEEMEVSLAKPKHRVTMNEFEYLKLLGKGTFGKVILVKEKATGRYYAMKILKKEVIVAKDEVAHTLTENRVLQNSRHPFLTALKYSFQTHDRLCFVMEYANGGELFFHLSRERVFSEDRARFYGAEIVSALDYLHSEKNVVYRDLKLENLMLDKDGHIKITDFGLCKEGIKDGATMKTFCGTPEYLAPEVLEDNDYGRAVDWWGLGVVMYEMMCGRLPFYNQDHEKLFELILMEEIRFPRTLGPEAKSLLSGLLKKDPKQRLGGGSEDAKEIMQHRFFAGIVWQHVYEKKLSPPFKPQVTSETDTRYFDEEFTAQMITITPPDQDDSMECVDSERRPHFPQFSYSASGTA
# [11] = biological target: Ribosomal protein S6 kinase alpha-5 (Homo sapiens) (UniProt O75582); experiment: Inhibition of MSK1 at 30 uM by microfluidic mobility shift assay; outline: as §1
# Sequence of Ribosomal protein S6 kinase alpha-5 (Homo sapiens) (O75582 whole entry, looked up): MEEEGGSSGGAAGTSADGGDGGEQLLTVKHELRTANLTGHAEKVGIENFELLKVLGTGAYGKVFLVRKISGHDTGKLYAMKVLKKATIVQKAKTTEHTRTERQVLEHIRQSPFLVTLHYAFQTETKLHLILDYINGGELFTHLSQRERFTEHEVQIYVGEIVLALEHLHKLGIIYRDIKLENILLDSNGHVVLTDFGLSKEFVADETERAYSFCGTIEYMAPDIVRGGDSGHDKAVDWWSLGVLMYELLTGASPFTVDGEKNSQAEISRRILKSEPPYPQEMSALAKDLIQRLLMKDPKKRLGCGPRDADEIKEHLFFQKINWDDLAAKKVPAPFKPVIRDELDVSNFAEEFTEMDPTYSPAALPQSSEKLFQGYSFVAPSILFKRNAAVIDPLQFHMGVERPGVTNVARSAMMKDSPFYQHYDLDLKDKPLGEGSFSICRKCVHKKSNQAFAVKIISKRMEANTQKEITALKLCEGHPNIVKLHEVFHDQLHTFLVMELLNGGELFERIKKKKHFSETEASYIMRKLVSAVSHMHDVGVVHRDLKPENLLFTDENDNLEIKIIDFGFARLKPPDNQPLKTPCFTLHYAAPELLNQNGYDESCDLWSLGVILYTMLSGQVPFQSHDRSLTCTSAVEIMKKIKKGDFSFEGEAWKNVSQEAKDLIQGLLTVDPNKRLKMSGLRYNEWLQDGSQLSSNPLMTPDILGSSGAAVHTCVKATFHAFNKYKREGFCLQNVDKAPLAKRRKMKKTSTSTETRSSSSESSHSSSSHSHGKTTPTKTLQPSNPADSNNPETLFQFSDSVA
Compound,inhibition [1],inhibition [2],inhibition [3],inhibition [4],inhibition [5],inhibition [6],inhibition [7],inhibition [8],inhibition [9],inhibition [10],inhibition [11]
Cc1cc2nc(N)nc(N)c2c(=O)[nH]1,10%,8%,-4%,8%,15%,19%,12%,0%,-1%,5%,6%
CN1CCN(c2ccc(-c3cc4nn(-c5ccccc5)c(N)c4c(=O)[nH]3)cc2)CC1,66%,23%,19%,15%,52%,99%,99%,8%,85%,3%,12%
Nc1n[nH]c2cc(-c3ccc(N4CCOCC4)cc3)[nH]c(=O)c12,51%,-2%,16%,15%,29%,61%,74%,6%,6%,-1%,39%
COCCNc1nc(C)cc2c1c(N)nn2C,15%,-10%,-4%,4%,7%,-8%,2%,0%,1%,6%,0%
COc1ccc(-c2cc3c(c(N)nn3C)c(=O)[nH]2)cc1,33%,-3%,18%,36%,36%,53%,62%,5%,5%,9%,9%
COc1cccc(-c2cc3c(c(N)nn3C)c(=O)[nH]2)c1,17%,6%,22%,25%,27%,21%,30%,6%,2%,-5%,2%
COc1ccccc1-c1cc2nn(-c3ccccc3)c(N)c2c(=O)[nH]1,7%,4%,3%,20%,3%,86%,87%,-2%,68%,15%,7%
Cc1cc2c(c(NS(C)(=O)=O)nn2C)c(=O)[nH]1,-8%,27%,-6%,8%,7%,-2%,-2%,-6%,0%,1%,4%
Nc1n[nH]c2cc(-c3cccnc3)[nH]c(=O)c12,42%,1%,11%,26%,9%,37%,46%,7%,3%,7%,36%
Cc1cc2[nH]nc(N)c2c(N2CCCCC2)n1,84%,43%,46%,14%,11%,18%,33%,9%,1%,36%,87%
CN1CCN(c2ccc(-c3cc4c(c(N)nn4C)c(=O)[nH]3)cc2)CC1,52%,7%,14%,34%,67%,80%,80%,9%,3%,8%,29%
Nc1n[nH]c2cc(-c3ccccn3)[nH]c(=O)c12,38%,3%,24%,33%,29%,40%,63%,34%,17%,2%,35%
COc1ccc(-c2c(C)[nH]c(=O)c3c(N)nn(C)c23)cc1,31%,10%,18%,21%,11%,23%,15%,2%,-1%,13%,13%
CC(=O)Nc1nn(C)c2cc(-c3ccc(N4CCN(C)CC4)cc3)[nH]c(=O)c12,15%,6%,16%,13%,16%,20%,20%,2%,3%,4%,0%
Nc1n[nH]c2c3c([nH]c(=O)c12)CCCC3,12%,-5%,-9%,-7%,17%,0%,6%,-3%,-4%,-3%,1%
